Measured values reported in ChEMBL document CHEMBL1124493, “Synthesis and tumor uptake of 5-82Br- and 5-131I-labeled 5-halo-1-(2-fluoro-2-deoxy-beta-D-ribofuranosyl)uracils” (J Med Chem, 1989).

Experiments:
Mus musculus [1] = experiment: Biodistribution of intravenously injected [82Br]-labeled compound in tumor of BDF1 female mice bearing subcutaneous Lewis lung carcinoma after 2 hours; format: ADME, organism-based; conditions: in vivo, iv
Mus musculus [2] = experiment: Biodistribution of intravenously injected [82Br]-labeled compound in blood of BDF1 female mice bearing subcutaneous Lewis lung carcinoma after 0.25 hours; format: ADME, organism-based; conditions: in vivo, iv
How it was run: (§1)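 82Br-labeled nucleoside given intravenously to female BDF1 mice bearing subcutaneous Lewis lung carcinoma, at 47-130 μg carrying 20-60 kBq. Mice sacrificed at each time point. Wet-weighed tissues γ-counted. Values are percent injected dose per gram wet tissue, mean ± SD, n = 6.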

Mus musculus [3] = experiment: Biodistribution of intravenously injected [82Br]-labeled compound in kidney of BDF1 female mice bearing subcutaneous Lewis lung carcinoma after 0.25 hours; format: ADME, organism-based; conditions: in vivo, iv
How it was run: (§2)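 Female BDF1 mice with subcutaneous Lewis lung carcinoma given an iv injection of [82Br]-labelled nucleoside, 47-130 μg carrying 20-60 kBq 82Br. Tissues were excised, weighed wet and γ-counted. Values are percent injected dose per gram of wet tissue, mean ± standard deviation of six animals, with organ-to-tumour ratios derived.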

Mus musculus [4] = experiment: Biodistribution of intravenously injected [82Br]-labeled compound in blood of BDF1 female mice bearing subcutaneous Lewis lung carcinoma after 4 hours; format: ADME, organism-based; conditions: in vivo, iv; how it was run: as §1
Mus musculus [5] = experiment: Biodistribution of intravenously injected [82Br]-labeled compound in kidney of BDF1 female mice bearing subcutaneous Lewis lung carcinoma after 1 hours; format: ADME, organism-based; conditions: in vivo, iv; how it was run: as §2
Mus musculus [6] = experiment: Biodistribution of intravenously injected [82Br]-labeled compound in gut of BDF1 female mice bearing subcutaneous Lewis lung carcinoma after 8 hours; format: ADME, organism-based; conditions: in vivo, iv; how it was run: as §2
Mus musculus [7] = experiment: Biodistribution of intravenously injected [82Br]-labeled compound in skin of BDF1 female mice bearing subcutaneous Lewis lung carcinoma after 2 hours; format: ADME, organism-based, Zone of skin; conditions: in vivo, iv; how it was run: as §2
Mus musculus [8] = experiment: Biodistribution of intravenously injected [82Br]-labeled compound in blood of BDF1 female mice bearing subcutaneous Lewis lung carcinoma after 24 hours; format: ADME, organism-based; conditions: in vivo, iv; how it was run: as §1
Mus musculus [9] = experiment: Biodistribution of intravenously injected [82Br]-labeled compound in blood of BDF1 female mice bearing subcutaneous Lewis lung carcinoma after 0.50 hours; format: ADME, organism-based; conditions: in vivo, iv, 0.5 h; how it was run: as §1
Mus musculus [10] = species on record: Mus musculus; experiment: Inhibition constant for influx competition with [6-3H]thymidine in mouse erythrocytes; format: functional
How it was run: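 Freshly harvested mouse erythrocytes were exposed to various concentrations of test nucleoside and [6-3H]thymidine, and zero-trans thymidine influx was measured. Extracellular [6-3H]thymidine was measured over time by liquid scintillation counting of aliquots. The Ki for competition at the nucleoside transporter was derived by previously described methods.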

Mus musculus [11] = experiment: Biodistribution of intravenously injected [82Br]-labeled compound in spleen of BDF1 female mice bearing subcutaneous Lewis lung carcinoma after 4 hours; format: ADME, organism-based; conditions: in vivo, iv
Mus musculus [12] = experiment: Biodistribution of intravenously injected [82Br]-labeled compound in liver of BDF1 female mice bearing subcutaneous Lewis lung carcinoma after 8 hours; format: ADME, organism-based; conditions: in vivo, iv; how it was run: as §2
Mus musculus [13] = experiment: Biodistribution of intravenously injected [82Br]-labeled compound in lung of BDF1 female mice bearing subcutaneous Lewis lung carcinoma after 4 hours; format: ADME, organism-based; conditions: in vivo, iv; how it was run: as §2
Mus musculus [14] = experiment: Biodistribution of intravenously injected [82Br]-labeled compound in tumor of BDF1 female mice bearing subcutaneous Lewis lung carcinoma after 0.50 hours; format: ADME, organism-based; conditions: in vivo, iv, 0.5 h
Mus musculus [15] = experiment: Biodistribution of intravenously injected [82Br]-labeled compound in gut of BDF1 female mice bearing subcutaneous Lewis lung carcinoma after 4 hours; format: ADME, organism-based; conditions: in vivo, iv; how it was run: as §2
Mus musculus [16] = experiment: Biodistribution of intravenously injected [82Br]-labeled compound in spleen of BDF1 female mice bearing subcutaneous Lewis lung carcinoma after 8 hours; format: ADME, organism-based; conditions: in vivo, iv
Mus musculus [17] = experiment: Biodistribution of intravenously injected [82Br]-labeled compound in spleen of BDF1 female mice bearing subcutaneous Lewis lung carcinoma after 1 hours; format: ADME, organism-based; conditions: in vivo, iv; how it was run: as §2
Mus musculus [18] = experiment: Biodistribution of intravenously injected [131I]-labeled compound in liver of BDF1 female mice bearing subcutaneous Lewis lung carcinoma after 1 hours; format: ADME, organism-based; conditions: in vivo, iv
How it was run: (§3)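 Female BDF1 mice bearing subcutaneous Lewis lung carcinoma received a single intravenous dose of 0.5-1.8 μg of the 131I-labeled nucleoside (55-110 kBq). They were sacrificed at set times, and tissues were weighed wet and γ-counted. Activity is expressed as percent of injected dose per gram of wet tissue, given as mean ± standard deviation for six animals.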

Mus musculus [19] = experiment: Biodistribution of intravenously injected [131I]-labeled compound in heart of BDF1 female mice bearing subcutaneous Lewis lung carcinoma after 0.50 hours; format: ADME, organism-based; conditions: in vivo, iv, 0.5 h; how it was run: as §3
Mus musculus [20] = experiment: Biodistribution of intravenously injected [131I]-labeled compound in blood of BDF1 female mice bearing subcutaneous Lewis lung carcinoma after 24 hours; format: ADME, organism-based; conditions: in vivo, iv; how it was run: as §3
Mus musculus [21] = experiment: Biodistribution of intravenously injected [131I]-labeled compound in tumor of BDF1 female mice bearing subcutaneous Lewis lung carcinoma after 0.50 hours; format: ADME, organism-based; conditions: in vivo, iv, 0.5 h
How it was run: (§4)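 Female BDF1 mice with subcutaneous Lewis lung carcinoma given i.v. 0.5-1.8 μg of 131I-labeled nucleoside (55-110 kBq). Killed at set times. Tissues weighed wet and γ-counted. Radioactivity expressed as percent injected dose per gram wet tissue, mean ± SD of six animals.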

Mus musculus [22] = species on record: Mus musculus; experiment: Urinary [131I]- compound observed in BDF1 female mice bearing lewis lung tumor after 2-3 hr of injected [131I]-compound; format: functional, tissue-based; conditions: Urine
Mus musculus [23] = experiment: Biodistribution of intravenously injected [131I]-labeled compound in heart of BDF1 female mice bearing subcutaneous Lewis lung carcinoma after 2 hours; format: ADME, organism-based; conditions: in vivo, iv; how it was run: as §3
Mus musculus [24] = experiment: Biodistribution of intravenously injected [131I]-labeled compound in lung of BDF1 female mice bearing subcutaneous Lewis lung carcinoma after 1 hours; format: ADME, organism-based; conditions: in vivo, iv; how it was run: as §3
Mus musculus [25] = species on record: Mus musculus; experiment: Urinary iodide observed in BDF1 female mice bearing lewis lung tumor after 2-3 hr of injected [131I]-compound; format: functional, tissue-based; conditions: Urine
Mus musculus [26] = species on record: Mus musculus; experiment: Other urinary compounds observed in BDF1 female mice bearing lewis lung tumor after 2-3 hr of injected [131I]-compound; format: functional, tissue-based; conditions: Urine
Mus musculus [27] = experiment: Biodistribution of intravenously injected [131I]-labeled compound in liver of BDF1 female mice bearing subcutaneous Lewis lung carcinoma after 8 hours; format: ADME, organism-based; conditions: in vivo, iv; how it was run: as §3
Mus musculus [28] = experiment: Biodistribution of intravenously injected [131I]-labeled compound in skin of BDF1 female mice bearing subcutaneous Lewis lung carcinoma after 1 hours; format: ADME, organism-based, Zone of skin; conditions: in vivo, iv; how it was run: as §4
Mus musculus [29] = experiment: Biodistribution of intravenously injected [131I]-labeled compound in lung of BDF1 female mice bearing subcutaneous Lewis lung carcinoma after 8 hours; format: ADME, organism-based; conditions: in vivo, iv; how it was run: as §3
Mus musculus [30] = species on record: Mus musculus; experiment: Urinary [131I]5-iodouracil observed in BDF1 female mice bearing lewis lung tumor after 24 hr of injected [131I]-compound; format: functional, tissue-based; conditions: Urine
Mus musculus [31] = experiment: Biodistribution of intravenously injected [131I]-labeled compound in bone of BDF1 female mice bearing subcutaneous Lewis lung carcinoma after 0.25 hours; format: ADME, organism-based, Bone element; conditions: in vivo, iv; how it was run: as §3
Mus musculus [32] = experiment: Biodistribution of intravenously injected [131I]-labeled compound in stomach of BDF1 female mice bearing subcutaneous Lewis lung carcinoma after 8 hours; format: ADME, organism-based; conditions: in vivo, iv; how it was run: as §4
Mus musculus [33] = experiment: Biodistribution of intravenously injected [131I]-labeled compound in kidney of BDF1 female mice bearing subcutaneous Lewis lung carcinoma after 4 hours; format: ADME, organism-based; conditions: in vivo, iv; how it was run: as §3
Mus musculus [34] = experiment: Biodistribution of intravenously injected [131I]-labeled compound in blood of BDF1 female mice bearing subcutaneous Lewis lung carcinoma after 0.50 hours; format: ADME, organism-based; conditions: in vivo, iv, 0.5 h; how it was run: as §3
Mus musculus [35] = experiment: Biodistribution of intravenously injected [131I]-labeled compound in stomach of BDF1 female mice bearing subcutaneous Lewis lung carcinoma after 1 hours; format: ADME, organism-based; conditions: in vivo, iv; how it was run: as §4
Mus musculus [36] = experiment: Biodistribution of intravenously injected [131I]-labeled compound in bone of BDF1 female mice bearing subcutaneous Lewis lung carcinoma after 2 hours; format: ADME, organism-based, Bone element; conditions: in vivo, iv; how it was run: as §3
Mus musculus [37] = experiment: Biodistribution of intravenously injected [131I]-labeled compound in heart of BDF1 female mice bearing subcutaneous Lewis lung carcinoma after 8 hours; format: ADME, organism-based; conditions: in vivo, iv; how it was run: as §3

Compound: O=c1[nH]c(=O)n([C@H]2O[C@@H](CO)[C@H](O)[C@H]2F)cc1Br
- Injected dose/g (Mus musculus [1]): 0.57%
- Injected dose/g (Mus musculus [2]): 2.68%
- Injected dose/g (Mus musculus [3]): 7.69%
- Injected dose/g (Mus musculus [4]): 0.6%
- Injected dose/g (Mus musculus [5]): 1.12%
- Injected dose/g (Mus musculus [6]): 0.33%
- Injected dose/g (Mus musculus [7]): 0.39%
- Injected dose/g (Mus musculus [8]): 0.51%
- Injected dose/g (Mus musculus [9]): 1.36%
- Ki (Mus musculus [10]): 390 µM
- Injected dose/g (Mus musculus [11]): 0.28%
- Injected dose/g (Mus musculus [12]): 0.28%
- Injected dose/g (Mus musculus [13]): 0.38%
- Injected dose/g (Mus musculus [14]): 0.95%
- Injected dose/g (Mus musculus [15]): 0.28%
- Injected dose/g (Mus musculus [16]): 0.34%
- Injected dose/g (Mus musculus [17]): 0.38%

Compound: O=c1[nH]c(=O)n([C@@H]2O[C@H](CO)[C@@H](O)[C@H]2F)cc1I
- Injected dose/g (Mus musculus [18]): 3.6%
- Injected dose/g (Mus musculus [19]): 6.4%
- Injected dose/g (Mus musculus [20]): 0.16%
- Injected dose/g (Mus musculus [21]): 3.7%
- Radioactive constituents (Mus musculus [22]): 82.8%
- Injected dose/g (Mus musculus [23]): 5.7%
- Injected dose/g (Mus musculus [24]): 7%
- Radioactive constituents (Mus musculus [25]): 13.7%
- Radioactive constituents (Mus musculus [26]): 3.5%
- Injected dose/g (Mus musculus [27]): 1.4%
- Injected dose/g (Mus musculus [28]): 5%
- Injected dose/g (Mus musculus [29]): 2.6%
- Radioactive constituents (Mus musculus [30]): 0%
- Injected dose/g (Mus musculus [31]): 2.4%
- Ki (Mus musculus [10]): 410 µM
- Injected dose/g (Mus musculus [32]): 5.3%
- Injected dose/g (Mus musculus [33]): 7.3%
- Injected dose/g (Mus musculus [34]): 16%
- Injected dose/g (Mus musculus [35]): 4.5%
- Injected dose/g (Mus musculus [36]): 1.2%
- Injected dose/g (Mus musculus [37]): 1.6%
